Results: ChEMBL document CHEMBL4477182, “Evaluation of the Intestinal Absorption Mechanism of Casearin X in Caco-2 Cells with Modified Carboxylesterase Activity” (J Nat Prod, 2016)

Key:
[1] = Cytotoxicity against human Caco2 cells assessed as cell viability at 1 uM after 5 hrs by MTT assay relative to control; assay type: cell-based; conditions: Caco-2 cells, read-out: Activity
Summary of the method: (§1)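 Caco-2 cells (passage 60−65) seeded at 1.14 × 10^5 cells/cm2, grown 24 h, then exposed in transport buffer (pH 7.4) to 1, 2, 3, 4, 5 and 10 μM for 5 h at 37 °C, 8% CO2. After a DPBS wash, MTT was added for 2 h. A 1% DMSO blank gave background. n = 18; ANOVA with Bonferroni test.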

[2] = Cytotoxicity against human Caco2 cells assessed as cell viability at 2 uM after 5 hrs by MTT assay relative to control; assay type: cell-based; conditions: Caco-2 cells, read-out: Activity; summary of the method: as §1
Caco-2 = assay: Cytotoxicity against human Caco2 cells assessed as reduction in cell viability after 5 hrs by MTT assay; assay type: cell-based; conditions: caco-2, 5 h; summary of the method: as §1
[3] = Permeability from apical to basolateral side in human Caco2 cells assessed as drug recovery at 2 uM after 10 mins in absence of CES inhibitor BNPP by LC-MS method; assay type: ADME, cell-based; conditions: Caco-2, read-out: Drug recovery
Summary of the method: (§2)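 Caco-2 monolayers grown 19−21 days on Transwell inserts. Pretreated 40 min at 37 °C with 200 μM BNPP in HBSS on both sides, or sham HBSS, then 40 min DMEM washout. Monolayers with TEER >250 Ω cm2 were dosed at 2 μM (1% DMSO) on the donor side; basolateral buffer had 4% FBS. Shaken at 37 °C. Buffer, cell and plastic extracts at 10, 60 and 120 min were measured by LC-MS for total recovery; mean(SD), n = 3.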

[4] = Permeability from apical to basolateral side in human Caco2 cells assessed as drug recovery at 2 uM after 60 mins in absence of CES inhibitor BNPP by LC-MS method; assay type: ADME, cell-based; conditions: Caco-2, read-out: Drug recovery; summary of the method: as §2
[5] = Permeability from apical to basolateral side in human Caco2 cells assessed as drug recovery at 2 uM after 120 mins in absence of CES inhibitor BNPP by LC-MS method; assay type: ADME, cell-based; conditions: Caco-2, read-out: Drug recovery; summary of the method: as §2
[6] = Permeability from apical to basolateral side in human Caco2 cells assessed as drug recovery at 2 uM after 10 mins in presence of CES inhibitor BNPP by LC-MS method; assay type: ADME, cell-based; conditions: Caco-2, with BNPP (CES inhibitor), concentration not stated, read-out: Drug recovery; summary of the method: as §2
[7] = Permeability from apical to basolateral side in human Caco2 cells assessed as drug recovery at 2 uM after 60 mins in presence of CES inhibitor BNPP by LC-MS method; assay type: ADME, cell-based; conditions: Caco-2, with BNPP (CES inhibitor), concentration not stated, read-out: Drug recovery; summary of the method: as §2
[8] = Permeability from apical to basolateral side in human Caco2 cells assessed as drug recovery at 2 uM after 120 mins in presence of CES inhibitor BNPP by LC-MS method; assay type: ADME, cell-based; conditions: Caco-2, with BNPP (CES inhibitor), concentration not stated, read-out: Drug recovery; summary of the method: as §2
[9] = Permeability from basolateral to apical side in human Caco2 cells assessed as drug recovery at 2 uM after 10 mins in absence of CES inhibitor BNPP by LC-MS method; assay type: ADME, cell-based; conditions: Caco-2, read-out: Drug recovery; summary of the method: as §2
[10] = Permeability from basolateral to apical side in human Caco2 cells assessed as drug recovery at 2 uM after 60 mins in absence of CES inhibitor BNPP by LC-MS method; assay type: ADME, cell-based; conditions: Caco-2, read-out: Drug recovery; summary of the method: as §2
[11] = Permeability from basolateral to apical side in human Caco2 cells assessed as drug recovery at 2 uM after 120 mins in absence of CES inhibitor BNPP by LC-MS method; assay type: ADME, cell-based; conditions: Caco-2, read-out: Drug recovery; summary of the method: as §2
[12] = Permeability from basolateral to apical side in human Caco2 cells assessed as drug recovery at 2 uM after 10 mins in presence of CES inhibitor BNPP by LC-MS method; assay type: ADME, cell-based; conditions: Caco-2, with BNPP (CES inhibitor), concentration not stated, read-out: Drug recovery; summary of the method: as §2
[13] = Permeability from basolateral to apical side in human Caco2 cells assessed as drug recovery at 2 uM after 60 mins in presence of CES inhibitor BNPP by LC-MS method; assay type: ADME, cell-based; conditions: Caco-2, with BNPP (CES inhibitor), concentration not stated, read-out: Drug recovery; summary of the method: as §2
[14] = Permeability from basolateral to apical side in human Caco2 cells assessed as drug recovery at 2 uM after 120 mins in presence of CES inhibitor BNPP by LC-MS method; assay type: ADME, cell-based; conditions: Caco-2, with BNPP (CES inhibitor), concentration not stated, read-out: Drug recovery; summary of the method: as §2
CE2 (cocaine esterase) [15] = biological target: T1, CE2 (cocaine esterase) (Homo sapiens, UniProt O00748); assay: Drug metabolism assessed as human CE2-mediated compound hydrolysis at 1 uM incubated for 30 mins measured every 5 mins by LC-MS analysis; assay type: ADME; conditions: human CE2 enzyme, read-out: Drug metabolism
T1 sequence (O00748 whole entry): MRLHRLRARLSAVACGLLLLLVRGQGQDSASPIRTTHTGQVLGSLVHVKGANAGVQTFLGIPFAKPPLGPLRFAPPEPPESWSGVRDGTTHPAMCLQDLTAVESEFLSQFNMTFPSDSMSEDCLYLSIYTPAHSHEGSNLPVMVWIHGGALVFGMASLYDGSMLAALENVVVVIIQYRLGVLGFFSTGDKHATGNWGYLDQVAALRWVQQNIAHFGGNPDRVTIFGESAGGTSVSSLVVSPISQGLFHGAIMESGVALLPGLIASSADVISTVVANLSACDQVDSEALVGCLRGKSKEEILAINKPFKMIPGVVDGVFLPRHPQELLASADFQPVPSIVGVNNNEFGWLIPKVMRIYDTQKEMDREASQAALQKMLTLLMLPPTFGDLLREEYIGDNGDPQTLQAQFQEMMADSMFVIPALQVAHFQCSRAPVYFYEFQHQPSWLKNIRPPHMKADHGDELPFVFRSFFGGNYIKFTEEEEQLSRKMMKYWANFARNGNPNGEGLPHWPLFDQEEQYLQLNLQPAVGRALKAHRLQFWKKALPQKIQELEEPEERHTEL
Summary of the method: (§3)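 Purified human hCE2 (0.2 μg/mL) in 90 mM KH2PO4, 40 mM KCl, pH 7.3, preincubated 5 min at 37 °C. Reaction started with 1 μM substrate (0.1% DMSO final) and sampled every 5 min to 30 min, in triplicate. Quenched with ice-cold acetonitrile and quantified by LC-MS (SIM, m/z 555 Na adduct). Half-life = ln 2 / slope of ln % remaining versus time.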

CE2 (cocaine esterase) [16] = biological target: T1, CE2 (cocaine esterase); assay: Drug metabolism assessed as human CE2-mediated compound hydrolysis by measuring compound half life at 1 uM incubated for 30 mins by LC-MS analysis; assay type: ADME; conditions: human CE2 enzyme; summary of the method: as §3
Cocaine esterase = biological target: T2, Cocaine esterase (Homo sapiens, UniProt O00748); assay: Drug metabolism assessed as human CE2-mediated compound hydrolysis by measuring specific activity of enzyme per mg of protein at 1 uM incubated for 30 mins; assay type: ADME; conditions: 0.5 h; summary of the method: as §3
T2 sequence (O00748 whole entry): T1 sequence (O00748 whole entry)

- recovery at 10 min, 2 µM [3]: 68.4%
- recovery at 1 h, 2 µM [4]: 33.3%
- recovery at 2 h, 2 µM [5]: 12%
- recovery at 10 min, 2 µM [6]: 85.4%
- recovery at 1 h, 2 µM [7]: 87.2%
- recovery at 2 h, 2 µM [8]: 87.4%
- recovery at 10 min, 2 µM [9]: 74.4%
- recovery at 1 h, 2 µM [10]: 46.5%
- recovery at 2 h, 2 µM [11]: 27.6%
- recovery at 10 min, 2 µM [12]: 93.9%
- recovery at 1 h, 2 µM [13]: 89.3%
- recovery at 2 h, 2 µM [14]: 92.9%
- metabolised at 0.5 h, 1 µM (CE2 (cocaine esterase) [15]): 30%
- half-life at 1 µM (CE2 (cocaine esterase) [16]): 49.5 min
- Drug metabolism (Cocaine esterase): 55.8 pmol/min
SMILES: C=C/C(C)=C\C[C@]1(C)[C@H](C)C[C@H](O)[C@@]23C(=C[C@H](OC(=O)CCC)C[C@@H]12)[C@@H](OC(=O)CCC)O[C@H]3OC(C)=O
- viability at 5 h, 1 µM [1]: 98.9%
- viability at 5 h, 2 µM [2]: 97.9%
- Activity (Caco-2): Dose-dependent effect
